For orientation: Ki means the dissociation constant of the complex between target and ligand, obtained from inhibition or displacement.

A value given as a limit tells only on which side of the number the result lay.

The values below come from paper PMC6176901 (ChemMedChem, 2018).

Data set [1] has as its system A549 (human lung adenocarcinoma). The data set can be described thus: Cytotoxic MTS assay, A549. Format: cell-based. Conditions: A549, 72 h, read-out: Cytotoxic activity IC50, A549. Put shortly: (§1)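 Human lines grown in DMEM/RPMI 1640 with 10% fetal calf serum; CEM-DNR and K562-TAX sublines selected in rising daunorubicin or paclitaxel. Seeded at 25000–35000 cells/mL in 384-well plates; DMSO solutions added at time zero; 72 h at 37 °C, 5% CO2. MTS added for 1–4 h; OD at 490 nm. Survival versus control wells; IC50 from dose-response curves. Technical duplicates, ≥3 biological replicates.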
A general note: Tetrazolium dyes change colour on reduction, which living cells bring about.

The subject of data set [2] is CCRF-CEM (T-lymphoblastic leukemia). The data set can be described thus: Cytotoxic MTS assay, CCRF-CEM. It counts as cell-based. The following applies: Homo sapiens, 72 h, read-out: Cytotoxic activity IC50, CCRF-CEM. The essentials: as §1
Data set [3] deals with CEM-DNR (T-lymphoblastic leukemia, daunorubicin resistant). The data set can be described thus: Cytotoxic MTS assay, CEM-DNR. It counts as cell-based. The following applies: Homo sapiens, 72 h, read-out: Cytotoxic activity IC50, CEM-DNR. The essentials:
as §1

The test system of data set [4] is K562 (acute myeloid leukemia). Description: Cytotoxic MTS assay, K562. It counts as cell-based. The essentials:
as §1

In data set [5] the test system is K562-TAX (acute myeloid leukemia, overexpressing the P-glycoprotein). The data set can be described thus: Cytotoxic MTS assay, K562-TAX. It counts as cell-based. Conditions: 72 h, read-out: Cytotoxic activity IC50, K562-TAX. Put shortly:
as §1

Data set [6] deals with U2OS (Human Bone Osteosarcoma Epithelial Cells). The data set can be described thus: Cytotoxic MTS assay, U2OS. It counts as cell-based. The following applies: 72 h, read-out: Cytotoxic activity IC50, U2OS. Put shortly: as §1
A short description of another data set: Cytotoxic MTS assay, BJ. Format: cell-based. The following applies: human, BJ cells (non-malignant fibroblasts). Put shortly:
as §1

Data set [7] in a line: Cytotoxic MTS assay, MRC-5. It counts as cell-based. The following applies: human, MRC-5 cells (non-malignant lung fibroblasts). The essentials: as §1
Data set [8] deals with cancer and non-malignant cell lines. The data set can be described thus: Cytotoxic MTS assay, statements over several cell lines. It counts as cell-based. The following applies: read-out: cytotoxicity, range over sensitive lines. Put shortly:
as §1

In another data set the target is hERManI. The following applies: read-out: Ki for hERManI (in AspMan column); cited from earlier work.
For data set [9] the following is noted: cited from earlier work.
The target of data set [10] is GMII (human Golgi α-mannosidase II). The following applies: ref 9a, cited from earlier work.
The target of data set [11] is LMan (human lysosomal α-mannosidase). The following applies: read-out: LMan IC50 (in LManII column); ref 9a; cited from earlier work.

In the case of `O[C@H]1[C@H]2[C@H](O)CCCN2C[C@H]1O` [Compound 1, (1S,2R,8R,8aR)-trihydroxy-indolizidine], the IC50 in data set [1] was greater than 200 µM; in [2] it was 113 ± 12 µM; in data set [3], 132 ± 20 µM; in [4] (Homo sapiens, K562, 72 h, read-out: Cytotoxic activity IC50, K562) it was greater than 200 µM; in data set [5] it was 137 ± 13 µM; in [6], greater than 200 µM. In [8], the IC50 fell in the range of 110 to 140 µM. Further, the “K562 inhibition, in words” value in data set [4] (non-resistant K562) is “did not inhibit”. Further, the IC50 at 72 h in the data set “Cytotoxic MTS assay, BJ” was greater than 200 µM; in [7], greater than 200 µM. The Ki at hERManI is greater than 10000 µM. Further, the “pKa ligand, Water pH=7, calculated by Sladek et al.” value in [9] is 7.8.
For the molecule `OC[C@@H](O)[C@H]1NC[C@@H](O)[C@H]1O` [Compound 24, 1,4-dideoxy-1,4-imino-D-mannitol], the IC50 in data set [10] (read-out: GMII IC50 (in GMIIb column)) was 100 µM; in data set [11], 13 µM. Moreover, the “pKa ligand, Water pH=7, calculated by Sladek et al.” value in [9] was 6.6.
On to `OC[C@@H](O)[C@@H]1[C@H](O)[C@H](O)CN1Cc1ccccc1` [Compound 25], for which, in [10], the “Selectivity index, LMan/GMII” value is 2.
